# Screening data deposited in PubChem by Johns Hopkins Ion Channel Center.
# Sampled rows, rich in hits. Any-hit rate of the full collection: about 3.7%.
# KCNK3 inh – human KCNK3 channel inhibition, primary screen | AID 602410 | B-score at 10 µM | O14649 | CHO-KCNK3 thallium flux, FluxOR fluorescence; stronger effect = lower value | actives 0.84% (n = 340,000);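 active means B-score under library mean minus 4 SD, starting fluorescence ratio at most library mean plus 5 SD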;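 further: more negative B-score means stronger inhibition of thallium flux through KCNK3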
# Target sequence (O14649 whole entry, looked up): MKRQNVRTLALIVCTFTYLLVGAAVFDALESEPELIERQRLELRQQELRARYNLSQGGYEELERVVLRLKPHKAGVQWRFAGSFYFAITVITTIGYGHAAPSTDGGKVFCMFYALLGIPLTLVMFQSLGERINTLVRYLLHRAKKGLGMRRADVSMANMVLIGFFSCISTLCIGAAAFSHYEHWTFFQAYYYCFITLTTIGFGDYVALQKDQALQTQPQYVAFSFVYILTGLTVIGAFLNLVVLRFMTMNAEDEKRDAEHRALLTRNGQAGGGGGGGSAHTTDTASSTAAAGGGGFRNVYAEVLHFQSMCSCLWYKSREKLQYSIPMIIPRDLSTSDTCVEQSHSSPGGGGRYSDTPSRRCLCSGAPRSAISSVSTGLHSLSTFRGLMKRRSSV
# KCNQ1 block – human KCNQ1 channel inhibition. actives 1.3% (n = 310,000). P51787. CHO-K1 KCNQ1, FluxOR thallium flux fluorescence; stronger effect = higher value. B-score at 10 µM. AID 2642;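 active means compounds whose thallium flux B-score, printed positive for inhibition, exceeds three library SD while starting fluorescence stays within three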;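 further: channel opened by potassium depolarization with thallium stimulus after 20 min compound exposure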
# Kir21 inh – inhibitors of mouse Kir2.1 inward-rectifier potassium channel; actives 0.85% (n = 310,000); P35561; HEK293-Kir2.1, FluxOR thallium flux fluorescence; stronger effect = lower value; B-score at 10 µM;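 active means fluorescence ratio B-score at or below minus 3 SD of library scores, with starting-brightness B-score within 2 SD, cut at about -4.2 in these data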;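 further: channel flux triggered by added potassium and thallium sulfate stimulus; B-score of peak minus minimum fluorescence over baseline after thallium stimulus; more negative B-score means stronger Kir2.1 block with less thallium influx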
# KCNQ1 pot – potentiators or activators of human KCNQ1 potassium channel. B-score at 10 µM. CHO-K1 KCNQ1, thallium flux FluxOR fluorescence; stronger effect = higher value. actives 0.35% (n = 310,000). AID 2648;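 active means fluorescence ratio B-score, a plate-corrected score, at least three library SD, with initial intensity B-score within 5 SD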
#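 Assay system: CHO-K1 cells stably expressing KCNQ1; Medium: assay buffer with matched DMSO; Also added: K+/Tl+ depolarizing stimulus; Dosing: single dose; Timing: dye 90 min, compound 20 min, room temperature; Measured by: kinetic FluxOR thallium fluorescence, 10-s 1-Hz baseline, 110-s post-stimulus read; Read-out: peak-minus-minimum fluorescence over initial fluorescence, negative-control normalized, B-scored.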
# hERG rescue – hERG (human) protection from proarrhythmic block. Q12809. CHO-hERG, FluxOR thallium flux, dofetilide IC70 present. activation (rescue from dofetilide block), less the hit threshold, % at 10 µM. actives 0.51% (n = 310,000). AID 1511;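 active means activation above the mean of controls blocked by dofetilide plus 5 SD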;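 further: thallium influx through hERG after potassium depolarization seen as dye fluorescence rise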
# KCNK9 block – inhibitors of human KCNK9 two-pore domain potassium channel; HEK293 KCNK9, FluxOR thallium flux fluorescence; stronger effect = lower value; B-score at 10 µM; actives 1.2% (n = 310,000); AID 488922;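 active means ratio B-score over 3 SD below the library mean, with starting fluorescence within 5 SD of its mean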;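 further: negative B-score means less thallium flux so channel inhibition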
# Target sequence (Q9NPC2 whole entry, looked up, the tested form may be a part): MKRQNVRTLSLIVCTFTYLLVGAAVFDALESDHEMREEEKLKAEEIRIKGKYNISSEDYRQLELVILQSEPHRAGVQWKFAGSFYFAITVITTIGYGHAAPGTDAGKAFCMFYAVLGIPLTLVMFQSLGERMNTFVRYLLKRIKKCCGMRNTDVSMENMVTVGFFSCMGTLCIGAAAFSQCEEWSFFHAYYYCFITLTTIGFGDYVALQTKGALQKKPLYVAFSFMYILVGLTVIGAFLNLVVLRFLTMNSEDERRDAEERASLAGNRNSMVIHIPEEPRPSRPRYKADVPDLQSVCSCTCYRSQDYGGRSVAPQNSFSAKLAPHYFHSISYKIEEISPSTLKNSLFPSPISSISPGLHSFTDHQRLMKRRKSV
# KCNK9 block conf – confirmation of human KCNK9 potassium channel inhibitors; shares compounds with KCNK9 block; HEK293 KCNK9 cells, FluxOR thallium flux fluorescence; inhibition, % at 10 µM; actives 43% (n = 4,900);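 active means thallium signal inhibited by more than 5 SD of the compound-free buffer control wells, on both duplicate plates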;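 further: 0% = assay buffer control wells without compound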
# Kir21 sel – mouse Kir2.1 off-target activity of KCNK9 modulators. shares compounds with KCNK9 block. Kir2.1 cells, FluxOR thallium flux fluorescence. inhibition, % at 10 µM. actives 4% (n = 4,900). AID 492993;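 active means thallium signal drop more than 5 SD beyond the mean of the no-compound control wells, seen in both duplicate plates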;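 further: signal is fluorescence rise after thallium addition divided by baseline fluorescence; plate controls were assay buffer only for no effect and full block by chlorpromazine control for full effect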
# HEK293 Tl ctr – non-induced cell nonspecific activity of KCNK9 modulators | shares compounds with KCNK9 block | non-induced KCNK9-HEK293, FluxOR thallium flux | inhibition, % at 10 µM | actives 40% (n = 4,900);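 active means thallium signal drop beyond 5 SD of the untreated control mean, on both duplicate plates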;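 further: plate controls were buffer only IC0 wells for no effect and SID17386958 at its maximal inhibitory level for full effect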
# KCNK3 confirm – human KCNK3 channel inhibition, confirmation assay; ratio percent of control, % at 10 µM; shares compounds with KCNK3 inh; actives 99% (n = 2,400); CHO-KCNK3 thallium flux, FluxOR fluorescence; 0% buffer, 100% carvedilol maximal block;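 active means ratio percent of control, averaged over triplicates, above buffer control mean plus 5 SD, cut at about 64% in these data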;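 further: ratio is the fluorescence rise from min to max over baseline after thallium stimulus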
# KCNK3 uninduced – activity in cells without induced KCNK3 expression; shares compounds with KCNK3 inh; non-induced KCNK3 parental cells, FluxOR thallium flux; stronger effect = lower value; thallium flux ratio (lower = more inhibition) at 10 µM; actives 40% (n = 2,400);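 active means thallium flux ratio, averaged over three wells, more than 5 SD below the buffer control mean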;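 further: host cells are CHO cells without KCNK3 induction; ratio is peak minus trough fluorescence over baseline then normalized to buffer controls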
# Numbers without * were called inactive; i = inactive; · = not tested or not shown.
SMILES,KCNK3 inh,KCNQ1 block,Kir21 inh,KCNQ1 pot,hERG rescue,KCNK9 block,KCNK9 block conf,Kir21 sel,HEK293 Tl ctr,KCNK3 confirm,KCNK3 uninduced
CC1CCC(C(C)C)C(OC(=O)COC(=O)c2cccn2C)C1 (centres undefined),-8.76*,i,-1.03,i,-20.7,-12.7*,59.0%*,i,27.0%*,107.7*,i
N#Cc1cccc(NC(=O)CCc2ccc(S(=O)(=O)N3CCOCC3)cc2)c1,i,·,·,·,·,·,·,·,·,·,·
N=c1oc2ccc([N+](=O)[O-])cc2cc1C(=O)NCc1ccccc1,i,i,0.94,i,-3.8,i,·,·,·,·,·
Clc1ccc(CN(Cc2ccccc2)C(c2cccs2)c2nnnn2C2CCCC2)cc1 (centres undefined),i,i,-0.03,i,-9.0,i,·,·,·,·,·
N#C/C(=C/c1ccc(N2CCCCC2)o1)c1cccc(F)c1,-14.3*,i,-2.23,i,-26.4,-10.4*,77.5%*,i,72.5%*,170.3*,0.0793*
Cc1cccc(NC(=O)c2ccc(S(=O)(=O)N3CCCCC3)cc2)c1,i,i,-1.25,i,-11.5,i,·,·,·,·,·
O=S(=O)(c1ccccc1)N1CCN(Cc2ccc(Cl)cc2)CC1,i,i,1.29,i,-16.3,i,i,i,i,·,·
COc1ccc(C)cc1NC(=O)c1nn(-c2ccccc2)cc1OC,i,i,0.67,i,-15.4,-17.7*,61.0%*,i,31.0%*,129.7*,0.137*
CCCCN(C)C(=O)c1nc2ccccn2c1CN1CCN(C/C=C/c2ccccc2)CC1,i,i,0.9,i,-7.0,i,·,·,·,·,·
O=C(Nc1cccc(-c2cn3c(n2)SCC3)c1)c1ccc(Br)o1,i,i,2.3,i,-16.2,-10*,37.0%*,i,i,109.3*,i
Cc1cccc(C(=O)N/N=C/c2coc3ccccc3c2=O)c1,i,i,-0.27,i,-13.0,i,·,·,·,·,·
CCC1CN(C(=O)N2CCC(C(=O)NCc3ccco3)CC2)c2cc(C)ccc2O1 (centres undefined),i,i,-0.12,i,-21.4,i,·,·,·,·,·
Cc1ccc(OCCCn2ccnc2)cc1C,i,i,0.15,i,-7.0,i,·,·,·,·,·
Cc1ccc(NC(=O)CSc2nc3ccccc3nc2N2CCCC2)cc1,i,i,-0.51,i,-7.0,i,i,i,i,·,·
CN(C(=O)COC(=O)/C=C/c1ccc(F)cc1)c1c(N)n(Cc2ccccc2)c(=O)[nH]c1=O,i,i,1.45,i,-16.0,i,·,·,·,·,·
CC(C)OC(=O)CSc1nc(Cc2ccccc2)nc2ccccc12,-10.7*,i,-0.52,i,-24.2,-15.4*,57.5%*,35.5%*,38.0%*,96.7*,i
COc1ccc(Cl)cc1NC(=O)COC(=O)Cc1cc(OC)c(OC)c(OC)c1,i,·,·,·,·,·,·,·,·,·,·
COC(=O)c1c(NC(=O)CSc2nnnn2-c2ccccc2)sc2c1CCCC2,-9.42*,i,0.6,i,-2.8,i,·,·,·,95.7*,i
COc1cccc(CN(C)C(=O)c2sccc2-c2ccccc2)c1OC,i,i,-3.56,i,-8.9,i,·,·,·,·,·
CN(CCCC1CCCC1)C(=O)c1cc(COc2ccc(F)c(F)c2)on1,-9.16*,i,1.42,i,-8.4,-8.85*,i,i,38.5%*,122.0*,i
CCCCOC1(c2ccccc2)OC(=O)c2ccccc21 (centres undefined),i,i,-0.17,i,-8.6,-15.7*,54.5%*,i,51.5%*,100.7*,i
Clc1nc(-c2ccccc2)cc(-c2ccc(Br)cc2)n1,-9.8*,6*,-1.37,i,-15.9,-12.4*,55.0%*,i,51.0%*,103.3*,i
CCn1nc(C(=O)OC(C(=O)c2c[nH]c3ccccc23)c2ccccc2)c2ccccc2c1=O (centres undefined),-9.04*,8*,-0.02,i,-20.1,-11.1*,32.0%*,i,i,88.7*,i
O=C(Nc1cccc(-c2nnc(-c3ccco3)o2)c1)C(c1ccccc1)c1ccccc1,-12.8*,10*,-1.8,i,-15.1,-19.8*,71.5%*,i,30.0%*,135.0*,0.106*
CC(C)N(Cc1ccccc1)C(=O)CCc1ccccc1,i,i,-2.79,i,-6.1,i,i,i,i,·,·
SMILES,KCNK3 inh,KCNQ1 block,Kir21 inh,KCNQ1 pot,hERG rescue,KCNK9 block,KCNK9 block conf,Kir21 sel,HEK293 Tl ctr,KCNK3 confirm,KCNK3 uninduced
CCn1c(C(=O)N2CCC(C(=O)NCCCSC3CCCCC3)CC2)cc2sccc21,-9.26*,i,-0.15,i,-20.7,i,i,i,i,92.3*,i
O=C(Nc1ccc2c(c1)OCCO2)c1cc2sccc2n1Cc1ccc(F)cc1,-11.2*,i,-0.12,i,-10.2,-12*,46.0%*,i,30.0%*,120.0*,0.116*
COc1ccc(CCNc2oc(COc3ccccc3F)nc2C#N)cc1,i,i,-0.38,i,-13.3,i,·,·,·,·,·
Cc1cccc(OCCOC(=O)C2CCN(S(=O)(=O)c3ccc(C)c(C)c3)CC2)c1,i,i,-0.48,i,-16.7,i,i,i,i,·,·
O=c1cc(N2CCCCC2)c(-c2ccccc2)nn1Cc1ccccc1Cl,-9.07*,i,0.55,i,-2.2,-17.7*,38.0%*,i,37.5%*,112.3*,i
CCc1c(C)sc2nc3c(C(=O)N4CCOCC4)cc(C(=O)c4cc(F)ccc4O)cn3c(=O)c12,-8.84*,i,-2.16,i,-6.5,-12.6*,i,i,23.5%*,95.7*,i
CC1CCC(NC(=O)c2cc(S(=O)(=O)N3CCCCC3)ccc2N2CCOCC2)CC1 (centres undefined),i,·,·,·,·,·,·,·,·,·,·
CCSc1nc2ccccc2n1CCOc1ccccc1,-10.9*,i,-1.19,i,-3.2,-12.4*,28.5%*,i,29.5%*,120.3*,i
